Reference: article PMC4529374 (Pharmaceutical research, 2015)
≈ marks a conversion by molar mass, not a printed value.

Experiments:
[1] = CSIC solubility in water and solubilizer solutions; type: physicochemical; details: water
Summary of the method: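 Excess CSIC was rotated at moderate speed in the solubilizer solutions at ambient temperature for 120 h. The mixture was filtered through a 0.2 µm membrane, and the filtrate was assayed by HPLC. HPLC conditions: Gemini C18 column, isocratic acetonitrile-0.075% (v/v) TFA (40:60) at 1.2 ml/min, UV detection at 302 nm, room temperature, total peak area against a linear least-squares calibration. LOQ was 0.5 µg/ml.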

[2] = EFdA/CSIC stability in the film polymer solution; type: physicochemical; details: 25°C/65% R.H. and 40°C/75% R.H., 4 weeks
Summary of the method: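 Drug-loaded aqueous PVA (7%, w/w) film-casting solution, about 0.5 ml per vial, was sealed against evaporation and light. EFdA: Zorbax C18, 0.4% phosphoric acid/methanol gradient, 0.8 ml/min, UV 260 nm. CSIC: Gemini C18, acetonitrile-0.075% TFA (40:60), 1.2 ml/min, UV 302 nm.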

[3] = In vitro cytotoxicity, MTT assay; type: cell-based; details: human, HEC-1A cells
Summary of the method: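 HEC-1A cells were grown in McCoy's 5A with 10% FBS and penicillin/streptomycin at 37°C, 5% CO2, then seeded at 1×10⁴ cells/well. After 24 h, free drug (5 ng/ml–50 µg/ml) or film at the equivalent dose, or placebo film, was added for 24 h. MTT (5 mg/ml stock) was added in fresh medium for 3 h at 37°C. Formazan was dissolved in DMSO and absorbance read at 595 nm.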

[4] = tested on: HIV-1; details: read-out: EC50 of CSIC; cited from earlier work

Question: Which solubility [1] does the source give for `NC(=O)c1[nH]c2ccc(Cl)cc2c1S(=O)(=O)c1ccccc1` [CSIC, 5-chloro-3-phenylsulfonylindole-2-carboxamide] here?
Answer: < 0.5 µg/mL

Question: And the “loss of drug content in film polymer solution” value [2]?
Answer: No loss of drug content

Question: What about the CC50 at 24 h [3] of the same compound?
Answer: 11.4 ± 2.8 µg/mL (≈ 34.1 µM)

Question: What about the EC50 [4] of the same compound?
Answer: 1.2 nM

Question: For `C#C[C@]1(CO)O[C@@H](n2cnc3c(N)nc(F)nc32)C[C@@H]1O` [EFdA, 4’-ethynyl-2-fluoro-2’-deoxyadenosine], which “loss of drug content in film polymer solution” value [2] is on record?
Answer: No loss of drug content

Question: And the CC50 at 24 h [3]?
Answer: > 50 µg/mL
